The test system of one assay is Escherichia coli. Nature of the assay: Antibacterial activity against Escherichia coli WF+. It counts as functional, organism-based.
In assay [1] the test system is Staphylococcus aureus. Nature of the assay: Antibacterial activity against Staphylococcus aureus Rosenbach 209 after 48 hrs by agar well diffusion method. It counts as functional. A digest of the protocol:
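Agar-well diffusion on meat-peptone agar. Read-out was the diameter of the inhibition zone, with ≥15 mm taken as active. Pure solvent served as the control.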
(In general: Agar diffusion results depend on both activity and mobility in agar.)

In assay [2] the test system is Staphylococcus aureus. Put plainly: Antibacterial activity against Staphylococcus aureus Rosenbach 209 after 24 hrs by serial dilution method. Format: functional. Particulars: Rosenbach 209, 24 h. A digest of the protocol:
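Serial dilution of each chalcone in meat-peptone broth in tubes. Each tube was inoculated with bacterial suspension at 10⁵ cells/ml and incubated at 37 °C for 24 h. MIC was the lowest dilution with no visible growth compared with inoculated drug-free broth.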

In brackets after ≈: the same amount, converted by molar mass. Activity calls are given as the source filed them. The rule behind the calls is not given here.

The values below come from ChEMBL document CHEMBL1137684, “Examination of growth inhibitory properties of synthetic chalcones for which antibacterial activity was predicted” (2009).

The term MIC denotes the lowest concentration found to suppress growth. A high value points to a less susceptible organism. `COc1cc(C(=O)/C=C/C=C/c2ccccc2)cc(OC)c1OC`: in the assay with Escherichia coli, the result was inactive. In addition, the “diameter of the inhibition zone (DIZ)” value with Staphylococcus aureus [1] is on record as 19 mm. In the assay on Staphylococcus aureus [2], this compound displayed an MIC of 500 µg/mL (≈ 1540 µM).
